Measurements from ChEMBL document CHEMBL2406947, “Syntheses and evaluation of novel isoliquiritigenin derivatives as potential dual inhibitors for amyloid-beta aggregation and 5-lipoxygenase” (Eur J Med Chem, 2013).
pIC50: −log10 of the molar value. Calls of active or inactive are those of the source. The rule behind the calls is not given here.

Columns and labels:
[1] = Inhibition of potato 5-LOX using linoleic acid as substrate assessed as hydroperoxides production after 5 mins by enzyme immuno assay; parameters: species or system Solanum tuberosum
[2] = target: T1, Amyloid-beta precursor protein (Homo sapiens, UniProt P05067); test: Inhibition of amyloid beta (1-42) self-mediated aggregation (unknown origin) after 5 days by thioflavin T fluorescence method
[3] = Cytotoxicity against human SH-SY5Y cells after 48 hrs by MTT assay; type: cell-based
Outline: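 SH-SY5Y cells grown in DMEM with 10% FBS, 1 mM glutamine, penicillin/streptomycin, 5% CO2, 37 °C; seeded 10,000 cells/well, treated after 24 h with 0-100 µM for 48 h; MTT (5 mg/mL stock) added for 4 h, formazan dissolved in DMSO, absorbance at 570 nm.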

[4] = target: T1, Amyloid-beta precursor protein; test: Inhibition of amyloid beta (1 to 42) fibrilation (unknown origin) at 20 uM after 4 days by transmission electron microscopic analysis
Outline: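 Aβ(1-42) at 40 µM final in 50 mM phosphate pH 7.4 incubated at 37 °C for 4 days with or without 20 µM compound; samples applied to carbon-coated grids, water-washed, negatively stained 1 min with 2% uranyl acetate, examined by transmission electron microscopy.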

[5] = target: T1, Amyloid-beta precursor protein; test: Inhibition of amyloid beta (1 to 42) fibrilation (unknown origin) assessed as reduction in […] structure formation at 10 uM after 2 days by CD spectroscopy assay
Outline: (§1)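 20 µM Aβ(1-42) incubated with or without 10 µM compound in 50 mM sodium phosphate pH 7.4 at 37 °C for 2 days; CD spectra recorded at 25 °C, 190-260 nm, 1 mm quartz cell, 0.5 nm bandwidth, 10 nm/min; background and compound spectra subtracted.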

[6] = target: T1, Amyloid-beta precursor protein; test: Inhibition of amyloid beta (1 to 42) fibrilation (unknown origin) assessed as reduction in beta-sheet structure formation at 10 uM after 2 days by CD spectroscopy assay; outline: as §1

T1 sequence (P05067 whole entry): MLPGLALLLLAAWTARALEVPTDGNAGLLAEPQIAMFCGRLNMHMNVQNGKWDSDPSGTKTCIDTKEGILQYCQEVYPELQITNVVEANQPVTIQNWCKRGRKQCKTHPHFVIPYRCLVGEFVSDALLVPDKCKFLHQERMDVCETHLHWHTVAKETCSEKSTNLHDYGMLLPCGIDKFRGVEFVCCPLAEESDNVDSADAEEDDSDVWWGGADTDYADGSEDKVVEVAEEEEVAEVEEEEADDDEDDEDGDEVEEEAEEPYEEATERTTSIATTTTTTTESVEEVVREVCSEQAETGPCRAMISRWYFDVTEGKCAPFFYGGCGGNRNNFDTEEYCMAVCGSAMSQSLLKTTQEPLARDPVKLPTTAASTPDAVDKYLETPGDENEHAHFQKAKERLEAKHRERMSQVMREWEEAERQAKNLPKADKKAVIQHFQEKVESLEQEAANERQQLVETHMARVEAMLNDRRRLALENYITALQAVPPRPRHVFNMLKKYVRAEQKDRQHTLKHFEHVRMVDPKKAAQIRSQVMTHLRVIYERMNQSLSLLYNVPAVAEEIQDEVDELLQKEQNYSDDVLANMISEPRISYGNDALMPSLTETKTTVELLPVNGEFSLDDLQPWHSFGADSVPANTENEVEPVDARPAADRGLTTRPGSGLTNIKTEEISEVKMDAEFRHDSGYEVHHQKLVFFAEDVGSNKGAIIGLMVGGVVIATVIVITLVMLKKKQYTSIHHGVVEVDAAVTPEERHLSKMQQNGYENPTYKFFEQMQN

Row | SMILES | pIC50 [1] | pIC50 [2] | inhibition [4] | inhibition [5] | inhibition [6] | pIC50 [3]
1 | COc1ccc(C(=O)/C=C/c2cc(OC)c(OC)cc2OC)c(O)c1 | 4.85 | 4.99 |  |  |  | < 4.00
2 | CCCCCCCCCCCCNC(=O)c1ccc(/C=C/C(=O)c2ccc(OC)cc2O)cc1 | 4.80 | 4.80 |  |  |  | < 4.00
3 | COc1ccc(C(=O)/C=C/c2ccc(C(=O)Nc3ccc(C)cc3C)cc2)c(O)c1 | 4.79 | 5.08 |  |  |  | < 4.00
4 | COc1ccc(C(=O)/C=C/c2ccc(C(=O)NCCc3ccccc3)cc2)c(O)c1 | 4.85 | 4.72 |  |  |  | < 4.00
5 | CCOCCCOc1ccc(/C=C/C(=O)c2ccc(OC)cc2O)cc1OC | 4.91 | 5.24 |  |  |  | < 4.00
6 | COc1ccc(C(=O)/C=C/c2ccc(C(=O)NCc3ccccc3)cc2)c(O)c1 | 4.74 | 4.72 |  |  |  | < 4.00
7 | CCOCCOc1cccc(/C=C/C(=O)c2ccc(OC)cc2O)c1 | 4.77 | 4.98 |  |  |  | < 4.00
8 | COc1ccc(/C=C/C(=O)c2ccc(OC)cc2O)cc1 | 4.80 | 5.08 |  |  |  | < 4.00
9 | COc1ccc(C(=O)/C=C/c2ccc(OCCCOc3ccccc3)c(OC)c2)c(O)c1 | 4.89 | 4.96 |  |  |  | < 4.00
10 | COC(=O)c1ccc(/C=C/C(=O)c2ccc(OC)cc2O)cc1 | 4.45 | 4.62 |  |  |  | < 4.00
11 | COc1ccc(C(=O)/C=C/c2cc(Br)c(OCc3ccccc3)c(OC)c2)c(O)c1 | 4.94 | 4.90 |  |  |  | < 4.00
12 | COc1ccc(C(=O)/C=C/c2ccc(C(=O)Nc3ccccc3OC)cc2)c(O)c1 | 4.60 | 5.14 |  |  |  | < 4.00
13 | COc1ccc(C(=O)/C=C/c2ccc(C(=O)NC(C)C)cc2)c(O)c1 | 4.66 | 4.75 |  |  |  | < 4.00
14 | CC(Cc1ccc(O)c(O)c1)C(C)Cc1ccc(O)c(O)c1 (stereo unspecified) [NORDIHYDROGUAIARETIC ACID] | 4.91 |  |  |  |  | 
15 | COc1ccc(C(=O)/C=C/c2ccc(C(=O)Nc3ccccc3O)cc2)c(O)c1 | 4.78 | 5.00 |  |  |  | < 4.00
16 | O=C(/C=C/c1ccc(O)cc1)c1ccc(O)cc1O [ISOLIQUIRITIGENIN] | 4.73 | 4.71 |  |  |  | 
17 | COc1ccc(C(=O)/C=C/c2ccc(C(=O)N(C)c3ccccc3)cc2)c(O)c1 | 4.69 | 4.70 |  |  |  | < 4.00
18 | CCCNC(=O)c1ccc(/C=C/C(=O)c2ccc(OC)cc2O)cc1 | 4.89 | 4.70 |  |  |  | < 4.00
19 | COc1ccc(C(=O)/C=C/c2ccc(C(=O)O)cc2)c(O)c1 | 4.52 | 4.73 |  |  |  | < 4.00

More lines, main results first:

Row | pIC50 [1] | pIC50 [2] | inhibition [4] | inhibition [5] | inhibition [6] | SMILES | pIC50 [3]
20 | 4.98 | 4.84 |  |  |  | COc1ccc(C(=O)/C=C/c2ccc(C(=O)N3CCCC3)cc2)c(O)c1 | < 4.00
21 | 5.01 | 4.72 |  |  |  | CCOCCOc1ccc(/C=C/C(=O)c2ccc(OC)cc2O)cc1 | < 4.00
22 | 5.10 | 5.66 |  |  |  | COc1ccc(C(=O)/C=C/c2ccc(C(=O)N3CCN(C)CC3)cc2)c(O)c1 | < 4.00
23 | 5.17 | 5.23 |  |  |  | COc1ccc(C(=O)/C=C/c2ccc(C(=O)N3CCCCC3)cc2)c(O)c1 | < 4.00
24 | 4.99 | 5.11 |  |  |  | COc1ccc(C(=O)/C=C/c2ccc(OCc3ccccc3)cc2)c(O)c1 | < 4.00
25 | 5.21 | 5.49 | Active | inactive | Active | COc1ccc(C(=O)/C=C/c2ccc(C(=O)N3CCOCC3)cc2)c(O)c1 | < 4.00
26 | 4.94 | 4.88 |  |  |  | COc1ccc(C(=O)/C=C/c2ccc(C(=O)Nc3cc([N+](=O)[O-])ccc3O)cc2)c(O)c1 | < 4.00
27 | 4.99 | 5.01 |  |  |  | COc1ccc(C(=O)/C=C/c2cc(OC)c(OC)c(OC)c2)c(O)c1 | < 4.00
